In paper PMC8489566 (ACS nano, 2020):

Legend:
human THP-1 macrophages = type: cell-based
[1] = tested on: mouse-derived J774A.1 macrophages; type: cell-based
In short: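 J774A.1 macrophages plated 24 h in RPMI with 10% FBS, then treated with test compound (20 nM, 1 μM or 50 μM) for 1 h at 37 °C and washed; positive control was 5 μg/mL rat anti-mouse SIRPα. Human RBCs were EDTA-washed, opsonized with 20 μg/mL rabbit anti-RBC IgG (1 h, RT), and PKH26-labelled. They were added at 10:1 for 1 h at 37 °C, then fixed and Hoechst-stained for fluorescence imaging.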

SIRPα = experiment: CD47-Fc inhibition assay; type: binding, human; conditions: THP-1 macrophages, 1 μM or 50 μM peptide 1 h, Fc-receptor blockade, 2 μg/mL CD47-Fc, anti-Fc fluorescence, n = 2 sets of triplicates

Substance: nS-wt: CD47's eight amino acid binding loop, wild-type nano-Self peptide, C-terminal amide
- phagocytosis levels at maximum peptide concentration (human THP-1 macrophages; 50 μM peptide, opsonized RBCs): well above those for nS-X and nS-XX controls
- macrophages that internalize opsonized RBCs, peptide combined with anti-RBC (human THP-1 macrophages; maximum peptide concentration (50 μM), anti-RBC ~133 nM, n = 3): ~ 30%
- phagocytosis compared with anti-CD47 (human THP-1 macrophages; saturating peptide, opsonized RBCs): gives the same result as anti-CD47
- phagocytosis by mouse macrophages ([1]; J774A.1 macrophages, opsonized RBCs, high concentrations (50 μM)): matches anti-CD47 blockade effects
- effective activity in the mouse macrophage assay relative to the human assay ([1]; weaker in mouse than in human macrophages): ~ 100 fold
- level of inhibition of CD47-Fc binding to macrophages (SIRPα): inhibited
